# ChEMBL document CHEMBL1127451, “Benzoselenazolinone derivatives designed to be glutathione peroxidase mimetics feature inhibition of cyclooxygenase/5-lipoxygenase pathways and anti-inflammatory activity” (1994)
# Assays:
# Assay type in all cases: functional
# [1] = test system: Rattus norvegicus; assay: Tested for acute anti-inflammatory activity of the antirat serum-induced edema in rats at dose of 10 mg/kg at time interval- 0.5 hr
# Outline: (§1)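 Oral dosing of fasted Wistar rats (200–240 g, six per group) with drug in 0.5 mL 2% gelatin; 1 h later 0.1 mL rabbit antirat serum given by subplantar injection into hind paw.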
# [2] = test system: Rattus norvegicus; assay: Tested for acute anti-inflammatory activity of carrageenan-induced foot edema in rats at dose of 0.1 mg/kg at time interval- 0.5 hr
# Outline: (§2)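 Fasted male-unspecified Wistar rats (200–240 g), groups of six, dosed orally with drug in 0.5 mL 2% gelatin; 1 h later 0.1 mL carrageenan (2% in […]) injected subplantar into hind paw. Paw volume by water plethysmometer at 0, 0.5, 1, 2, 3, 4 h; mean swelling versus vehicle-treated group expressed as percent inhibition.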
# [3] = test system: Rattus norvegicus; assay: Tested for acute anti-inflammatory activity of the antirat serum-induced edema in rats at dose of 0.1 mg/kg at time interval- 2 hr; outline: as §1
# [4] = test system: Rattus norvegicus; assay: Tested for acute anti-inflammatory activity of the antirat serum-induced edema in rats at dose of 1 mg/kg at time interval- 0.5 hr; outline: as §1
# [5] = test system: Rattus norvegicus; assay: Tested for acute anti-inflammatory activity of the antirat serum-induced edema in rats at dose of 1 mg/kg at time interval- 4 hr; outline: as §1
# [6] = test system: Rattus norvegicus; assay: Tested for acute anti-inflammatory activity of carrageenan-induced foot edema in rats at dose of 10 mg/kg at time interval- 1 hr; outline: as §2
# [7] = test system: Rattus norvegicus; assay: Tested for acute anti-inflammatory activity of the antirat serum-induced edema in rats at dose of 0.1 mg/kg at time interval- 1 hr; outline: as §1
# [8] = test system: Rattus norvegicus; assay: Tested for acute anti-inflammatory activity of carrageenan-induced foot edema in rats at dose of 0.1 mg/kg at time interval- 1 hr; outline: as §2
# [9] = test system: Rattus norvegicus; assay: Tested for acute anti-inflammatory activity of carrageenan-induced foot edema in rats at dose of 10 mg/kg at time interval- 4 hr; outline: as §2
# [10] = test system: Rattus norvegicus; assay: Tested for acute anti-inflammatory activity of carrageenan-induced foot edema in rats at dose of 10 mg/kg at time interval- 3h; outline: as §2
# [11] = test system: Rattus norvegicus; assay: Tested for acute anti-inflammatory activity of carrageenan-induced foot edema in rats at dose of 10 mg/kg at time interval- 0.5 hr; outline: as §2
# [12] = test system: Rattus norvegicus; assay: Tested for acute anti-inflammatory activity of carrageenan-induced foot edema in rats at dose of 1 mg/kg at time interval- 0.5 hr; outline: as §2
# [13] = test system: Rattus norvegicus; assay: Tested for acute anti-inflammatory activity of carrageenan-induced foot edema in rats at dose of 1 mg/kg at time interval- 1 hr; outline: as §2
# [14] = test system: Rattus norvegicus; assay: Tested for acute anti-inflammatory activity of carrageenan-induced foot edema in rats at dose of 1 mg/kg at time interval- 2 hr; outline: as §2
# [15] = test system: Rattus norvegicus; assay: Tested for acute anti-inflammatory activity of the antirat serum-induced edema in rats at dose of 1 mg/kg at time interval- 2 hr; outline: as §1
# [16] = test system: Rattus norvegicus; assay: Tested for acute anti-inflammatory activity of the antirat serum-induced edema at dose of 1 mg/kg at time interval- 3h; outline: as §1
# [17] = test system: Rattus norvegicus; assay: Tested for acute anti-inflammatory activity of carrageenan-induced foot edema in rats at dose of 1 mg/kg at time interval- 4 hr; outline: as §2
# [18] = test system: Rattus norvegicus; assay: Tested for acute anti-inflammatory activity of the antirat serum-induced edema in rats at dose of 10 mg/kg at time interval- 1 hr; outline: as §1
# [19] = test system: Rattus norvegicus; assay: Tested for acute anti-inflammatory activity of the antirat serum-induced edema in rats at dose of 10 mg/kg at time interval- 3h; outline: as §1
# [20] = test system: Rattus norvegicus; assay: Tested for acute anti-inflammatory activity of carrageenan-induced foot edema in rats at dose of 0.1 mg/kg at time interval- 4 hr; outline: as §2
# [21] = test system: Rattus norvegicus; assay: Tested for acute anti-inflammatory activity of the antirat serum-induced edema in rats at dose of 0.1 mg/kg at time interval- 4 hr; outline: as §1
# [22] = test system: Rattus norvegicus; assay: Tested for acute anti-inflammatory activity of carrageenan-induced foot edema in rats at dose of 0.1 mg/kg at time interval- 2 hr; outline: as §2
# [23] = test system: Rattus norvegicus; assay: Tested for acute anti-inflammatory activity of the antirat serum-induced edema in rats at dose of 1 mg/kg at time interval- 1 hr; outline: as §1
# [24] = test system: Rattus norvegicus; assay: Tested for acute anti-inflammatory activity of the antirat serum-induced edema in rats at dose of 0.1 mg/kg at time interval- 3h; outline: as §1
# [25] = test system: Rattus norvegicus; assay: Tested for acute anti-inflammatory activity of the antirat serum-induced edema in rats at dose of 10 mg/kg at time interval- 4 hr; outline: as §1
# [26] = test system: Rattus norvegicus; assay: Tested for acute anti-inflammatory activity of the antirat serum-induced edema in rats at dose of 10 mg/kg at time interval- 2 hr; outline: as §1
# [27] = test system: Rattus norvegicus; assay: Tested for acute anti-inflammatory activity of carrageenan-induced foot edema in rats at dose of 1 mg/kg at time interval- 3h; outline: as §2
# [28] = test system: Rattus norvegicus; assay: Tested for acute anti-inflammatory activity of carrageenan-induced foot edema in rats at dose of 10 mg/kg at time interval- 2 hr; outline: as §2
# [29] = test system: Rattus norvegicus; assay: Tested for acute anti-inflammatory activity of carrageenan-induced foot edema in rats at dose of 0.1 mg/kg at time interval- 3h; outline: as §2
# [30] = test system: Rattus norvegicus; assay: Tested for acute anti-inflammatory activity of the antirat serum-induced edema in rats at dose of 0.1 mg/kg at time interval- 0.5 hr; outline: as §1
compound,measurement,setting,value
COc1ccc2c(c1)c(CC(=O)O)c(C)n2C(=O)c1ccc(Cl)cc1 [INDOMETHACIN],inhibition in vivo at 10 mg/kg,[1],-21.2%
same,inhibition in vivo at 0.1 mg/kg,[2],-124%
same,inhibition in vivo at 0.1 mg/kg,[3],4.4%
same,inhibition in vivo at 1 mg/kg,[4],-8.1%
same,inhibition in vivo at 1 mg/kg,[5],7.5%
same,inhibition in vivo at 10 mg/kg,[6],26.2%
same,inhibition in vivo at 0.1 mg/kg,[7],-7.9%
same,inhibition in vivo at 0.1 mg/kg,[8],11.3%
same,inhibition in vivo at 10 mg/kg,[9],65.2%
same,inhibition in vivo at 10 mg/kg,[10],68.7%
same,inhibition in vivo at 10 mg/kg,[11],-57.1%
same,inhibition in vivo at 1 mg/kg,[12],-22.2%
same,inhibition in vivo at 1 mg/kg,[13],41.8%
same,inhibition in vivo at 1 mg/kg,[14],40.2%
same,inhibition in vivo at 1 mg/kg,[15],10%
same,inhibition in vivo at 1 mg/kg,[16],1.6%
same,inhibition in vivo at 1 mg/kg,[17],29.5%
same,inhibition in vivo at 10 mg/kg,[18],-1.5%
same,inhibition in vivo at 10 mg/kg,[19],25.5%
same,inhibition in vivo at 0.1 mg/kg,[20],-1.7%
same,inhibition in vivo at 0.1 mg/kg,[21],16.9%
same,inhibition in vivo at 0.1 mg/kg,[22],1.7%
same,inhibition in vivo at 1 mg/kg,[23],-3%
same,inhibition in vivo at 0.1 mg/kg,[24],4.4%
same,inhibition in vivo at 10 mg/kg,[25],24.5%
same,inhibition in vivo at 10 mg/kg,[26],22.5%
same,inhibition in vivo at 1 mg/kg,[27],40%
same,inhibition in vivo at 10 mg/kg,[28],55.5%
same,inhibition in vivo at 0.1 mg/kg,[29],4%
same,inhibition in vivo at 0.1 mg/kg,[30],-28.3%
